Active and inactive are the calls of the source. No cut-off for these calls is given here.
How the values were obtained:
[1] = test system: A549; experiment: Antiproliferative activity against human A549 cells assessed as growth inhibition after 48 hrs by SRB assay; conditions: A549, 48 h
[2] = test system: MCF7; experiment: Antiproliferative activity against human MCF7 cells assessed as growth inhibition after 48 hrs by SRB assay; conditions: MCF7, 48 h
[3] = test system: DU-145; experiment: Antiproliferative activity against human DU145 cells assessed as growth inhibition after 48 hrs by SRB assay; conditions: DU-145, 48 h
[4] = test system: DU-145; experiment: Cell cycle arrest in human DU145 cells assessed as cells accumulation at SubG1 phase at 2 uM after 48 hrs by propidium iodide staining-based flow cytometric analysis (reference value: 3.52%); type: functional
[5] = test system: DU-145; experiment: Cell cycle arrest in human DU145 cells assessed as cells accumulation at SubG1 phase at 1 uM after 48 hrs by propidium iodide staining-based flow cytometric analysis (reference value: 3.52%); type: functional
[6] = test system: DU-145; experiment: Cell cycle arrest in human DU145 cells assessed as cells accumulation at G0/G1 phase at 2 uM after 48 hrs by propidium iodide staining-based flow cytometric analysis (reference value: 84.75%); type: functional
[7] = test system: DU-145; experiment: Cell cycle arrest in human DU145 cells assessed as cells accumulation at G0/G1 phase at 1 uM after 48 hrs by propidium iodide staining-based flow cytometric analysis (reference value: 84.75%); type: functional
[8] = test system: DU-145; experiment: Cell cycle arrest in human DU145 cells assessed as cells accumulation at S phase at 2 uM after 48 hrs by propidium iodide staining-based flow cytometric analysis (reference value: 4.18%); type: functional
[9] = test system: DU-145; experiment: Cell cycle arrest in human DU145 cells assessed as cells accumulation at S phase at 1 uM after 48 hrs by propidium iodide staining-based flow cytometric analysis (reference value: 4.18%); type: functional
[10] = test system: DU-145; experiment: Cell cycle arrest in human DU145 cells assessed as cells accumulation at G2/M phase at 2 uM after 48 hrs by propidium iodide staining-based flow cytometric analysis (reference value: 6.81%); type: functional
[11] = test system: DU-145; experiment: Cell cycle arrest in human DU145 cells assessed as cells accumulation at G2/M phase at 1 uM after 48 hrs by propidium iodide staining-based flow cytometric analysis (reference value: 6.81%); type: functional
[12] = biological target: T1, Tubulin (Homo sapiens) (UniProt P68371+Q9H4B7+P0DPH7+P68366+Q13509+Q71U36+P04350+Q3ZCM7+P07437+P68363+Q9BQE3+Q6PEY2+Q13885+Q9BVA1+Q9BUF5); experiment: Inhibition of tubulin polymerization (unknown origin) at 3 uM after 1 hr by fluorescence analysis; type: protein-complex assay
In short: (§1)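 Fluorescence-reporter tubulin polymerization kit. Tubulin (3 mg/mL) in PEM buffer with 1 mM GTP, with or without compound (3 µM, or 2.5–15 µM for IC50). Fluorescence (ex 360 / em 420 nm) was followed for 1 h at 37 °C. IC50 is the concentration giving 50% inhibition of assembly versus control. Data are mean ± SD of two experiments in triplicate, with E7010 as positive control.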

[13] = biological target: Tubulin; experiment: Inhibition of tubulin polymerization (unknown origin) after 1 hr by fluorescence analysis; type: protein-complex assay, Homo sapiens
In short: as §1

[14] = biological target: T1, Tubulin (Homo sapiens); experiment: Displacement of colchicine from tubulin (unknown origin) at 5 to 25 uM after 60 mins by competitive binding assay; type: protein-complex assay
In short: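 Compound (5, 10, 15, 20, 25 µM) was co-incubated with 4 µM colchicine and 3 µM tubulin in 30 mM Tris buffer for 60 min at 37 °C. Tubulin–colchicine fluorescence was read at ex 350 / em 435 nm. Buffer blank was subtracted and values were normalized to DMSO control (F/F0). Nocodazole or E7010 served as positive control and taxol as negative control.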

[15] = test system: DU-145; experiment: Induction of apoptosis in human DU145 cells assessed as reduction in mitochondrial membrane potential at 2 uM after 48 hrs using JC-1 staining-based flow cytometry; type: functional, cell-based
[16] = test system: DU-145; experiment: Induction of apoptosis in human DU145 cells assessed as increase in caspase 3 activation at 1 uM after 48 hrs by ELISA; type: functional
In short: (§2)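 DU-145 cells were treated at 1 or 2 µM for 48 h, pelleted and PBS-washed. Pellets were lysed 15 min and centrifuged at 20,000 rpm for 15 min. Caspase-3 activity in the supernatant was measured by a colorimetric ELISA-based kit per the manufacturer. Activity is expressed as fold over untreated control, mean ± SD of two experiments in triplicate.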

[17] = test system: DU-145; experiment: Induction of apoptosis in human DU145 cells assessed as increase in caspase 3 activation at 2 uM after 48 hrs by ELISA; type: functional
In short: as §2

[18] = test system: DU-145; experiment: Induction of apoptosis in human DU145 cells assessed as necrotic cells at 2 uM after 48 hrs by annexin V-FITC/propidium iodide staining-based flow cytometric analysis (reference value: 0.22%); type: functional
[19] = test system: DU-145; experiment: Induction of apoptosis in human DU145 cells assessed as necrotic cells at 1 uM after 48 hrs by annexin V-FITC/propidium iodide staining-based flow cytometric analysis (reference value: 0.22%); type: functional
[20] = test system: DU-145; experiment: Induction of apoptosis in human DU145 cells assessed as late apoptotic cells at 2 uM after 48 hrs by annexin V-FITC/propidium iodide staining-based flow cytometric analysis (reference value: 1.96%); type: functional
[21] = test system: DU-145; experiment: Induction of apoptosis in human DU145 cells assessed as late apoptotic cells at 1 uM after 48 hrs by annexin V-FITC/propidium iodide staining-based flow cytometric analysis (reference value: 1.96%); type: functional
[22] = test system: DU-145; experiment: Induction of apoptosis in human DU145 cells assessed as viable cells at 2 uM after 48 hrs by annexin V-FITC/propidium iodide staining-based flow cytometric analysis (reference value: 97.12%); type: functional; conditions: DU-145, 48 h, read-out: Activity
[23] = test system: DU-145; experiment: Induction of apoptosis in human DU145 cells assessed as viable cells at 1 uM after 48 hrs by annexin V-FITC/propidium iodide staining-based flow cytometric analysis (reference value: 97.12%); type: functional; conditions: DU-145, 48 h, read-out: Activity
[24] = test system: DU-145; experiment: Induction of apoptosis in human DU145 cells assessed as early apoptotic cells at 2 uM after 48 hrs by annexin V-FITC/propidium iodide staining-based flow cytometric analysis (reference value: 0.71%); type: functional
[25] = test system: DU-145; experiment: Induction of apoptosis in human DU145 cells assessed as early apoptotic cells at 1 uM after 48 hrs by annexin V-FITC/propidium iodide staining-based flow cytometric analysis (reference value: 0.71%); type: functional
[26] = test system: DU-145; experiment: Induction of apoptosis in human DU145 cells assessed as induction of DNA fragmentation at 1 uM after 48 hrs by agarose gel electrophoresis; type: functional, cell-based
In short: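 DU-145 cells (1×10^6, six-well) were seeded 24 h, then treated at 1 µM for 48 h. Lysates were digested with SDS/RNase A for 2 h at 56 °C, then proteinase K for 2 h at 37 °C. DNA was precipitated with ammonium acetate and ethanol at −80 °C, dissolved in TE, and resolved on 2% agarose against a 100 bp marker.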

[27] = test system: DU-145; experiment: Induction of apoptosis in human DU145 cells assessed as mitochondrial membrane potential drop measured as necrotic cells at 2 uM after 48 hrs using JC-1 staining-based flow cytometry (reference value: 0%); type: functional
[28] = test system: DU-145; experiment: Induction of apoptosis in human DU145 cells assessed as mitochondrial membrane potential drop measured as late apoptotic cells at 2 uM after 48 hrs using JC-1 staining-based flow cytometry (reference value: 90.9%); type: functional
[29] = test system: DU-145; experiment: Induction of apoptosis in human DU145 cells assessed as mitochondrial membrane potential drop measured as viable cells at 2 uM after 48 hrs using JC-1 staining-based flow cytometry (reference value: 0%); type: functional
[30] = test system: DU-145; experiment: Induction of apoptosis in human DU145 cells assessed as mitochondrial membrane potential drop measured as early apoptotic cells at 2 uM after 48 hrs using JC-1 staining-based flow cytometry (reference value: 9.1%); type: functional
[31] = test system: DU-145; experiment: Induction of apoptosis in human DU145 cells assessed as mitochondrial membrane potential drop measured as necrotic cells at 1 uM after 48 hrs using JC-1 staining-based flow cytometry (reference value: 0%); type: functional
[32] = test system: DU-145; experiment: Induction of apoptosis in human DU145 cells assessed as mitochondrial membrane potential drop measured as late apoptotic cells at 1 uM after 48 hrs using JC-1 staining-based flow cytometry (reference value: 90.9%); type: functional
[33] = test system: DU-145; experiment: Induction of apoptosis in human DU145 cells assessed as mitochondrial membrane potential drop measured as viable cells at 1 uM after 48 hrs using JC-1 staining-based flow cytometry (reference value: 0%); type: functional
[34] = test system: DU-145; experiment: Induction of apoptosis in human DU145 cells assessed as mitochondrial membrane potential drop measured as early apoptotic cells at 1 uM after 48 hrs using JC-1 staining-based flow cytometry (reference value: 9.1%); type: functional

## COc1ccc(Nc2ncccc2C(=O)Nc2cccnc2Nc2ccc(F)cc2)cc1
[1]
  GI50: 18.5 µM
[2]
  GI50: 17.3 µM
[3]
  GI50: > 100 µM

## COc1ccc(Nc2ncccc2NC(=O)c2cccnc2Nc2cc(C(F)(F)F)cc(C(F)(F)F)c2)cc1
[1]
  GI50: > 100 µM
[2]
  GI50: > 100 µM
[3]
  GI50: 9.8 µM

## O=C(Nc1cccnc1Nc1ccc(F)cc1)c1cccnc1Nc1cc(C(F)(F)F)cc(C(F)(F)F)c1
[4]
  Activity: 2.41%
[5]
  Activity: 4.64%
[6]
  Activity: 53.38%
[7]
  Activity: 57.93%
[8]
  Activity: 1.77%
[9]
  Activity: 1.63%
[10]
  Activity: 41.19%
[11]
  Activity: 32.49%
[12]
  inhibition: 64.3%
[13]
  IC50: 2.16 µM
[14]
  inhibition: Active
[15]
  inhibition: Active
[16]
  fold change (FC): 2
[17]
  fold change (FC): 2
[18]
  Activity: 1.84%
[19]
  Activity: 1.27%
[20]
  Activity: 16.53%
[21]
  Activity: 14.03%
[22]
  viability at 2 µM: 75.7%
[23]
  viability at 1 µM: 80.4%
[24]
  Activity: 5.97%
[25]
  Activity: 4.28%
[26]
  Activity: Active
[27]
  Activity: 0%
[28]
  Activity: 67.4%
[29]
  Activity: 0%
[30]
  Activity: 32.6%
[31]
  Activity: 0%
[32]
  Activity: 89.4%
[33]
  Activity: 0%
[34]
  Activity: 10.6%
[1]
  GI50: 39.2 µM
[2]
  GI50: > 100 µM
[3]
  GI50: 0.99 µM

## COc1ccc(Nc2ncccc2NC(=O)c2cccnc2Nc2ccc(OC)cc2)cc1
[1]
  GI50: > 100 µM
[2]
  GI50: > 100 µM
[3]
  GI50: 21.2 µM

## O=C(Nc1cccnc1Nc1ccc(Cl)cc1)c1cccnc1Nc1cc(C(F)(F)F)cc(C(F)(F)F)c1
[1]
  GI50: 3.9 µM
[2]
  GI50: 10.5 µM
[3]
  GI50: 3.1 µM

## O=C(Nc1cccnc1Nc1ccccc1)c1cccnc1Nc1ccc(F)cc1
[1]
  GI50: > 100 µM
[2]
  GI50: > 100 µM
[3]
  GI50: 7.7 µM

## O=C(Nc1cccnc1Nc1ccccc1)c1cccnc1Nc1cc(C(F)(F)F)cc(C(F)(F)F)c1
[1]
  GI50: 3.2 µM
[2]
  GI50: 5.4 µM
[3]
  GI50: 4.8 µM

## O=C(Nc1cccnc1Nc1ccc(Cl)cc1)c1cccnc1Nc1ccc(F)cc1
[1]
  GI50: > 100 µM
[2]
  GI50: > 100 µM
[3]
  GI50: 4.1 µM

## COc1cc(Nc2ncccc2C(=O)Nc2cccnc2Nc2ccc(F)cc2)cc(OC)c1OC
[1]
  GI50: > 100 µM
[2]
  GI50: > 100 µM
[3]
  GI50: 7 µM
